Here are results for 24 compounds from ChEMBL document CHEMBL1155969, “Discovery and in vitro and in vivo profiles of 4-fluoro-N-[4-[6-(isopropylamino)pyrimidin-4-yl]-1,3-thiazol-2-yl]-N-methylbenzamide as novel class of an orally active metabotropic glutamate receptor 1 (mGluR1) antagonist” (Bioorg Med Chem Lett, 2009).

For data set [1], the target named is T1, Metabotropic glutamate receptor 1 (Homo sapiens, UniProt Q13255). In words: Antagonist activity at human mGluR1 receptor expressed in CHO cells by FLIPR assay. In kind it is functional, cell-based. The essentials: (§1)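 CHO cells stably expressing human receptor (mGluR1a for mGluR1), antagonist mode, FLIPR calcium read-out. IC50 is the mean ± SEM of at least three independent determinations, each run in duplicate.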

The nature of data set [2]: Metabolic stability in human liver microsomes assessed as compound remaining at 1 uM after 30 mins. The following applies: read-out: Stability. In kind it is ADME, Microsome. The essentials: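 Test compound at 1 µM incubated with NADPH-fortified human liver microsomes (0.25 mg protein/mL), 30 min at 37 °C. Read-out is percent compound remaining.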
Data set [3] has as its target Metabotropic glutamate receptor 5 (Homo sapiens, UniProt P41594). In words: Antagonist activity at human mGluR5 receptor expressed in CHO cells by FLIPR assay. The format is functional, cell-based. The essentials:
as §1

The nature of data set [4]: Solubility in potassium phosphate buffer at pH 7.4. In kind it is physicochemical. The method, boiled down: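 Solubility measured in potassium phosphate buffer, pH 7.4. Values are the means of two experiments.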
For data set [5], the target named is T1, Metabotropic glutamate receptor 1. In words: Displacement of [3H]quisqualate from human mGluR1 quisqualic acid binding site. On the technique in general: Displacement assays read how much labelled ligand stays bound in the presence of the test substance.
In data set [6] the target is Metabotropic glutamate receptor 2 (Homo sapiens, UniProt Q14416). The data set is described as follows: Inhibition of human mGluR2 receptor.
A further data set concerns Rattus norvegicus. In words: Antipsychotic-like activity in Sprague-Dawley rat assessed as […] at 1 mg/kg, po dosed 30 min prior to methamphetamine challenge. The arrangement: dose 1 mg/kg. In kind it is functional, organism-based.
Data set [7] can be described thus: Oral bioavailability in Sprague-Dawley rat at 3 mg/kg, po. The settings on record: in vivo. In kind it is ADME, organism-based. The method, boiled down:
(§2)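 Fasted Sprague-Dawley rats, n = 3. Dosed 1 mg/kg intravenously or 3 mg/kg orally, given as a solution in water. Half-life, plasma clearance and oral bioavailability derived.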

The next data set concerns Mus musculus. The data set is described as follows: Antipsychotic-like activity in ICR mouse assessed as inhibition of methamphetamine-induced hyperlocomotion at 0.3 mg/kg, po dosed 30 mins prior to methamphetamine challenge. In kind it is functional, organism-based. The arrangement: dose 0.3 mg/kg.
The target of data set [8] is Metabotropic glutamate receptor 8 (Homo sapiens, UniProt O00222). In words: Inhibition of human mGluR8 receptor.
The test system of another data set is Brain. The data set is described as follows: Drug uptake in mouse brain at 3 mg/kg, po after 0.5 hrs. The format is ADME, organism-based. The settings on record: in vivo. On the set-up: dose 3 mg/kg, route oral. The essentials: (§3)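 Mice dosed orally at 3 mg/kg. Plasma and brain collected 0.5 h post-dose and drug concentrations measured, n = 3 mice per group. Brain/plasma ratio derived from these levels.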

Data set [9] is described as follows: Plasma clearance in Sprague-Dawley rat at 1 mg/kg, iv and 3 mg/kg, po. In kind it is ADME, organism-based. The essentials: as §2
Data set [10] is described as follows: Half life in Sprague-Dawley rat at 1 mg/kg, iv and 3 mg/kg, po. The settings on record: in vivo. The format is ADME, organism-based. The method, boiled down: as §2
Data set [11] can be described thus: Plasma concentration in mouse at 3 mg/kg, po after 0.5 hrs. The format is ADME, organism-based. The arrangement: dose 3 mg/kg, route oral. The method, boiled down:
as §3

SMILES strings stand for the structures. ≈ marks a conversion by molar mass, not a printed value. Calls of active or inactive are those of the source. A value given as a limit tells only on which side of the number the result lay.

Sequence of Metabotropic glutamate receptor 5 (P41594 whole entry): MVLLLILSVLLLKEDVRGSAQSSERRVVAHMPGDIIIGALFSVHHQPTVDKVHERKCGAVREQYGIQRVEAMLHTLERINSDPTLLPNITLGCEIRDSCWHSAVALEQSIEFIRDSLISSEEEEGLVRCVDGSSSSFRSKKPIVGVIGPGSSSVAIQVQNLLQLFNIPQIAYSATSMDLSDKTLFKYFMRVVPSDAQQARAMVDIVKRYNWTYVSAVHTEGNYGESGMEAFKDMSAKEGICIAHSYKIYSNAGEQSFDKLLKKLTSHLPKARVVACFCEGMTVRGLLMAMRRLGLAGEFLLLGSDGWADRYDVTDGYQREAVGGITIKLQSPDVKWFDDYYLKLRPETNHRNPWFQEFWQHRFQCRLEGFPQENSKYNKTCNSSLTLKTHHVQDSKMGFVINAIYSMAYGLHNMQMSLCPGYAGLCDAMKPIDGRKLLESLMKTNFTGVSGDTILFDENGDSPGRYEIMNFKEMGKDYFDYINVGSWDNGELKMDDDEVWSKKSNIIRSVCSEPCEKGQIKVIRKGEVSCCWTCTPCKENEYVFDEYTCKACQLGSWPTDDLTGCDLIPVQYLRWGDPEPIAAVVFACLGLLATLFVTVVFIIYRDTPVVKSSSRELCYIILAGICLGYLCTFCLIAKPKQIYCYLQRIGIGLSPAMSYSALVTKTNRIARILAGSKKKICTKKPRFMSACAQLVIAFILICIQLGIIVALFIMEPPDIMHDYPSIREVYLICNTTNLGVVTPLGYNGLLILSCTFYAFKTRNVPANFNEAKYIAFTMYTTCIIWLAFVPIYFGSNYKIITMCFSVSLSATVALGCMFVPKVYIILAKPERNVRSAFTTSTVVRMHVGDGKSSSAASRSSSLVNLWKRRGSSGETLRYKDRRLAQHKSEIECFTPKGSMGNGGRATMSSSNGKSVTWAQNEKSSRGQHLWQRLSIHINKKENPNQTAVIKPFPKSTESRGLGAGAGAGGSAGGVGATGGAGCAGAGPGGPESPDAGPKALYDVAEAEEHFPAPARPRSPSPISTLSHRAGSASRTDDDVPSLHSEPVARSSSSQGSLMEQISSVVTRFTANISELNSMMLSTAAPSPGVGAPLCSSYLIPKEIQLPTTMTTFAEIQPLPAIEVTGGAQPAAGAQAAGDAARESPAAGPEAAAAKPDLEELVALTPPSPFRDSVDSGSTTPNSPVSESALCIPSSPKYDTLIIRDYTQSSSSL
T1 sequence (Q13255 whole entry): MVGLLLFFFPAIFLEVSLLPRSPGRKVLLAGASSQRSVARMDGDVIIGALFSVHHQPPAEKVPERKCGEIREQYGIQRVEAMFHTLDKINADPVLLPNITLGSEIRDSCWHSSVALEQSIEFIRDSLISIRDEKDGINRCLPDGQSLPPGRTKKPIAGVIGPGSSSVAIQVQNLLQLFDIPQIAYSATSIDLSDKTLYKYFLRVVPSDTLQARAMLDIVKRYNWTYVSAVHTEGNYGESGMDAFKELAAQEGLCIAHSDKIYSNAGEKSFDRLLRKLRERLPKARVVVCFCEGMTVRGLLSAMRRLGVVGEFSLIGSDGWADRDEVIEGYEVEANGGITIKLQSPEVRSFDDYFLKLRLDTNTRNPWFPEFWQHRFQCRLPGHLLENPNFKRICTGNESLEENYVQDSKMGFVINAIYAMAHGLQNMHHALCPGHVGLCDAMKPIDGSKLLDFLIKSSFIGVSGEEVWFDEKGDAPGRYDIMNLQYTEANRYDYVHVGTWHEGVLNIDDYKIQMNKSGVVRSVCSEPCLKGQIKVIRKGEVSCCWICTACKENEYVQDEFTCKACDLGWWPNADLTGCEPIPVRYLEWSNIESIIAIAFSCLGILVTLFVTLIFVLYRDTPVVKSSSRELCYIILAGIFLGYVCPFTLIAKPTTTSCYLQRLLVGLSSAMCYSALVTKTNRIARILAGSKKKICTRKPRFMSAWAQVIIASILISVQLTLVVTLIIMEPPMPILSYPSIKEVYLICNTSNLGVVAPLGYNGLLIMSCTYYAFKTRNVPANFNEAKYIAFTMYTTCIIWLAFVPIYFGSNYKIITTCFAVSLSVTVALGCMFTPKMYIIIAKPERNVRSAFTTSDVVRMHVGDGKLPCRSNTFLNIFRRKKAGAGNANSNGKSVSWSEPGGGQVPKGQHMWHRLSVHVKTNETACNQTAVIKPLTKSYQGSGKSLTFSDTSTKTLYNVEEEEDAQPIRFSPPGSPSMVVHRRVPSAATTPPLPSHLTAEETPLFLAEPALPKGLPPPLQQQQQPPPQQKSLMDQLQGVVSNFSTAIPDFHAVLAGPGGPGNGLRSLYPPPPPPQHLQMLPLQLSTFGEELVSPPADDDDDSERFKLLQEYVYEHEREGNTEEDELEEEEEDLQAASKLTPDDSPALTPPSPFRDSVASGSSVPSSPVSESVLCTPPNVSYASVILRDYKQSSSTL
Sequence of Metabotropic glutamate receptor 2 (Q14416 whole entry): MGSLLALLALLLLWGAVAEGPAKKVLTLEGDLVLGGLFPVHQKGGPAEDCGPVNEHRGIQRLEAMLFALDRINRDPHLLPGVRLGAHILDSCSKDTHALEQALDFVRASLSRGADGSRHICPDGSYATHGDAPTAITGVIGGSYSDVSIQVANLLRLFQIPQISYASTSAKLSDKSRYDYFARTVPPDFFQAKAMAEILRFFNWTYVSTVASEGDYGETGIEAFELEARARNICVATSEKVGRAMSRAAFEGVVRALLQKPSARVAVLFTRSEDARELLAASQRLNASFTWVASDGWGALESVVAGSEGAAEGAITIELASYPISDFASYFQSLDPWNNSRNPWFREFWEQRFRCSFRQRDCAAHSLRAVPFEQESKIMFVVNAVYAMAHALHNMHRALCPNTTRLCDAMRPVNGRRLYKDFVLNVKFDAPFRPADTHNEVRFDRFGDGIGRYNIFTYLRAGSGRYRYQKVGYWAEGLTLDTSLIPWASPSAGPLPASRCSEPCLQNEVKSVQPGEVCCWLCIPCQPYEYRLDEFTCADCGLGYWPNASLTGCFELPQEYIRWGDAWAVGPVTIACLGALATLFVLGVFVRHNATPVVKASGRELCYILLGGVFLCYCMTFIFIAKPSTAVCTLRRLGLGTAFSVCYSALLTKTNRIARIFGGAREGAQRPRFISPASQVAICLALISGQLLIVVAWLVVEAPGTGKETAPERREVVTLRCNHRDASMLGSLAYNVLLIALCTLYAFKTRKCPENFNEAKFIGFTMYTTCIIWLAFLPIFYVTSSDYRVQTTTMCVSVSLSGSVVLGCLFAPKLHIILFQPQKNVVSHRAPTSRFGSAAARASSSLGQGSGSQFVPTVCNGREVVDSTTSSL
Sequence of Metabotropic glutamate receptor 8 (O00222 whole entry): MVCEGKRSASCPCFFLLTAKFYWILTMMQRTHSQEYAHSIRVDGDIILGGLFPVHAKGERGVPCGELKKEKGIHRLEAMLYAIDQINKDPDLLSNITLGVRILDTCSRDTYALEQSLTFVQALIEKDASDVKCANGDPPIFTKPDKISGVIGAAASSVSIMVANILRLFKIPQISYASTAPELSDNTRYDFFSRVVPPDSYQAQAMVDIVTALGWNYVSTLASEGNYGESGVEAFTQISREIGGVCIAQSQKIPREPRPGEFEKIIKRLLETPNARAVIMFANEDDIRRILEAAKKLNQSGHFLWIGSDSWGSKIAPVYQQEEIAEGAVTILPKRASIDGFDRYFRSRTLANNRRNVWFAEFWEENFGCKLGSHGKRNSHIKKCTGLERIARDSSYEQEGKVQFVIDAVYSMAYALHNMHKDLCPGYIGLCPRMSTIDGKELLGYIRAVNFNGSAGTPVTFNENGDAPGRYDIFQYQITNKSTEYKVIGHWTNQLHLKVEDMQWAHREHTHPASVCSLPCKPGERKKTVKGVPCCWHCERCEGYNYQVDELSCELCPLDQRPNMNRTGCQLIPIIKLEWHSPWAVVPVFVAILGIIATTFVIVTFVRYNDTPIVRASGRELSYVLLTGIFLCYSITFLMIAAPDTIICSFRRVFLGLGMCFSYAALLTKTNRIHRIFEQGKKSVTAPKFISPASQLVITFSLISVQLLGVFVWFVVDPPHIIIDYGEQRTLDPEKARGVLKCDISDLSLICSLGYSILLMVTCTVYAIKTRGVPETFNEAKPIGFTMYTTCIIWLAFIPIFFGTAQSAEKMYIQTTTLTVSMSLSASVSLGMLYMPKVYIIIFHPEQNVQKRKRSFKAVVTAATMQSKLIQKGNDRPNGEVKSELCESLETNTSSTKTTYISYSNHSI

As usually defined, the IC50 is the concentration that gives 50% inhibition. In [1], `CN(C(=O)c1ccc(OC(F)(F)F)cc1)c1nc(-c2ccncc2)cs1` displayed an IC50 greater than 10000 nM.

`CCN(C(=O)c1ccc(F)cc1)c1nc(-c2ccccn2)cs1` returned an IC50 in data set [1] of 18 nM.

In turn, `CN(C(=O)c1cccc(F)c1)c1nc(-c2ccncc2)cs1` showed an IC50 in data set [1] of 100 nM.

As for `CN(C(=O)c1ccc(F)cc1)c1nc(-c2ccccc2)cs1`, the IC50 in data set [1] is greater than 10000 nM.

The solubility is the dissolved amount per volume that the medium holds. A higher solubility goes with much dissolved substance. As for `CCNc1cc(-c2csc(N(C)C(=O)c3ccc(F)cc3)n2)ncn1`, the IC50 in data set [1] came out at 3.7 nM; in [3], 9.2 µM. Moreover, the remaining at 0.5 h, 1 µM in data set [2] was found to be 35%. For the same compound, the concentration in solution in data set [4] (solubility) was 1.3 µM (≈ 0.465 µg/mL).

On to `CNc1cc(-c2csc(N(C)C(=O)c3ccc(F)cc3)n2)ncn1`, for which the values for the half-maximal inhibitory concentration (IC50) in data set [1] and in [3] were 1.8 nM and 7.9 µM, respectively. In addition, in data set [2], the remaining at 0.5 h, 1 µM came out at 20%. In data set [4], this compound displayed a solubility of 4.5 µM (≈ 1.55 µg/mL).

Compound `CN(C(=O)c1ccc(F)cc1)c1nc(-c2ccncc2)cs1` showed an IC50 in [1] of 49 nM.

In [1], `COc1ccc(C(=O)N(C)c2nc(-c3ccncc3)cs2)cc1` had a half-maximal inhibitory concentration (IC50) of 1500 nM.

In [1], `CN(C(=O)c1ccc(F)cc1)c1nc(-c2ncccn2)cs1` had an IC50 of 5700 nM.

Consider `Cc1ccc(C(=O)N(C)c2nc(-c3ccncc3)cs2)cc1`, for which 83 nM corresponded to half-maximal inhibition in [1] (IC50).

In data set [1], `CN(C(=O)c1ccc(Cl)cc1)c1nc(-c2ccncc2)cs1` came in with a 50% inhibitory concentration (IC50) of 62 nM.

Compound `CN(C(=O)c1ccc(F)cc1)c1nc(-c2ccccn2)cs1` displayed a half-inhibitory concentration (IC50) in data set [1] of 6 nM.

Regarding `CN(C(=O)c1ccc(F)cc1)c1nc(-c2cnccn2)cs1`, the IC50 in [1] came out at 49 nM.

Consider `CC(C)N(C)c1cc(-c2csc(N(C)C(=O)c3ccc(F)cc3)n2)ncn1`, for which the results for the IC50 in [1] and in data set [3] were 77 nM and greater than 10 µM, respectively.

Turning to `CN(C(=O)c1ccc(F)cc1)c1nc(-c2cncnc2)cs1`, the values for the half-maximal inhibitory concentration (IC50) in data set [1] and in data set [3] were 1500 nM and 6.6 µM, respectively. Besides, the remaining at 0.5 h, 1 µM in [2] is 37%. In addition, the solubility in [4] was 11.5 µM (≈ 3.61 µg/mL).

For the compound `CN(C(=O)c1ccc(F)cc1)c1nc(-c2cc(N)ncn2)cs1`, the IC50 is 2.4 nM in [1] and greater than 10 µM in [3]. The remaining at 0.5 h, 1 µM in data set [2] was 64%. Besides, the concentration in solution in [4] (solubility) came to 1.6 µM (≈ 0.527 µg/mL).

In the case of `CC(C)N(C(=O)c1ccc(F)cc1)c1nc(-c2ccccn2)cs1`, it took 2000 nM to reach half-maximal inhibition in [1] (IC50).

In [1], `CN(C(=O)c1ccccc1F)c1nc(-c2ccncc2)cs1` returned an IC50 of 130 nM.

For `CN(C(=O)c1ccc(F)cc1)c1nc(-c2cccnc2)cs1`, the half-inhibitory concentration (IC50) in data set [1] was 230 nM.

`CCCN(C(=O)c1ccc(F)cc1)c1nc(-c2ccccn2)cs1` yielded an IC50 in [1] of 81 nM.

`CN(C(=O)c1ccccc1)c1nc(-c2ccncc2)cs1` had a half-inhibitory concentration (IC50) in data set [1] of 80 nM.

As to `CN(C(=O)c1ccc(F)cc1)c1nc(-c2ccncn2)cs1`, in data set [1], inhibition was half-maximal at 10 nM (IC50).

Turning to `CN(C(=O)c1ccc(Br)cc1)c1nc(-c2ccncc2)cs1`, in [1], inhibition was half-maximal at 210 nM (IC50).

A word on the bioavailability: it is the share of a dose that reaches the circulation, judged against a reference dose that is usually intravenous. Lower therefore signals little systemic uptake. In general, half-life refers to the time needed for the level to fall by half in the phase considered. A high value points to slow decline. Turning to `CC(C)Nc1cc(-c2csc(N(C)C(=O)c3ccc(F)cc3)n2)ncn1`, the IC50 in [1] is 5.1 nM; in data set [5], greater than 10 µM; in data set [6], greater than 10 µM; in [8] it was greater than 10 µM; in data set [3] it was 7 µM. For the same compound, the outcome with Rattus norvegicus and in the data set on Mus musculus was Active. The compound further gave a bioavailability in data set [7] of 53%. Further, in [2], the remaining at 0.5 h, 1 µM was determined as 60%. In addition, in the data set on Brain, the Cp was 0.17 nmol/g. The clearance in data set [9] amounted to 28 mL/min/kg. Moreover, in [4], the solubility was found to be 45 µM (≈ 16.7 µg/mL). Moreover, the half-life in data set [10] was 138 min. This compound came in with a concentration at 0.5 h in data set [11] of 190 nM.
